Source: PubChem BioAssay (several laboratories)
Shown are actives, neighbours in structure and some others; about 3.8% of the full set was active somewhere.
HSF1 inh – HSF1 inhibition; NIH3T3-HGL HSE-luciferase, MG132-induced, luminescence 8 h; stronger effect = lower value; activity change, negative = inhibition, % at 7.5 µM (by protocol); 300,000 compounds, 0.77% hits;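 active means more than half of replicate wells show activity change below -50%, luminescence cut by over half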;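 further: luciferase reports HSF-1 transcriptional activity via heat shock element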
HSP90 refold inh – blocks HSP90-mediated luciferase refolding in reticulocyte lysate | 290,000 compounds, 0.91% hits | Rabbit reticulocyte lysate, luciferase refolding luminescence, 3 h | inhibition, % at 5.6 µM;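 active means inhibition above the screen-wide mean plus 3 SD, computed separately per campaign, cut at about 16% in these data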;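 further: inhibitors lower the luminescence because luciferase stays unfolded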
Hep lipid drop – modulators of hepatic lipid droplet formation. 240,000 compounds, 0.4% hits. inhibition, % at 6.5 µM. AML12 mouse hepatocytes, oleate lipid droplets, BODIPY imaging;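 active means lipid droplet intensity inhibited by at least 50%, with more than 500 cells counted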
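Material: mouse AML12 hepatocyte cell line, fixed after treatment; Timing: compound with oleate, overnight; Technique: high-content imaging of BODIPY-stained droplets and DAPI nuclei; Probe or stimulus: oleate, 100 µM final; Dosing: compound at 6.5 µM only.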
NS3 helicase inh – blocks Hepatitis C virus NS3 helicase unwinding; NS3 helicase DNA unwinding, Cy5 molecular beacon fluorescence; inhibition, % at 10.9 µM; 290,000 compounds, 0.56% hits;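 active means inhibition above the mean of all tested compounds plus 3 SD, set per campaign, cut at about 35% in these data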
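Assay system: hepatitis C virus NS3 helicase domain fragment enzyme. Also added: annealed dual-labelled DNA beacon duplex, ATP-started. Timing: 1 h reaction at 25 °C, ATP-initiated. Technique: Cy5 fluorescence at 0 and 60 min, beacon hairpin quenching. Evaluation: % inhibition of unwinding. Replication: one well per compound.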
HSF-1 act – increases HSF-1 driven luciferase reporter signal; AID 504408; activation, % at 9 µM; 300,000 compounds, 1.7% hits; NIH3T3-HGL HSF-1 luciferase reporter, MG132, 8 h; 100% = twice DMSO control signal;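 active means mean replicate activation of at least 50% with a set share of replicates each reaching 50%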
Hits are given with their value.

What do the screens show for `CC(=C/c1ccccc1)/C=N/NC(=O)c1ccc2nc[nH]c2c1`?
HSF1 inh: inactive; HSP90 refold inh: inactive; Hep lipid drop: inactive; NS3 helicase inh: inactive; HSF-1 act: inactive

What do the screens show for `COc1ccccc1NC(=O)Nc1ccccc1C(=O)NCCCN1CCOCC1`?
HSF1 inh: inactive; HSP90 refold inh: inactive; Hep lipid drop: inactive; NS3 helicase inh: inactive; HSF-1 act: inactive

What do the screens show for `Cc1ccc(C(=O)Nc2cnc3ccccc3c2)cc1`?
HSF1 inh: -67; HSP90 refold inh: 87; Hep lipid drop: inactive; NS3 helicase inh: inactive; HSF-1 act: inactive

How did CCOC(=O)/C(=C\c1cccc(O)c1)c1nc2sc(C)c(C)c2c(=O)[nH]1 do in these assays?
HSF1 inh: inactive; HSP90 refold inh: inactive; Hep lipid drop: inactive; NS3 helicase inh: inactive; HSF-1 act: 161

Results for COc1cccc(NC(=O)CCC2CCN(C(=O)C3CC=CCC3)CC2)c1 (stereo not drawn) ?
HSF1 inh: inactive; HSP90 refold inh: inactive; Hep lipid drop: inactive; NS3 helicase inh: inactive; HSF-1 act: inactive

What do the screens show for `CCOc1ccc(N=Nc2c(=O)[nH]n3c(=O)cc(C)[nH]c23)cc1`?
HSF1 inh: inactive; HSP90 refold inh: inactive; NS3 helicase inh: inactive; HSF-1 act: inactive

What do the screens show for `COc1ccc(/C=C/CN2CCC(n3nccc3NC(=O)C3CC3)CC2)cc1`?
HSF1 inh: inactive; HSP90 refold inh: inactive; Hep lipid drop: inactive; NS3 helicase inh: inactive; HSF-1 act: inactive

How did CCOC(=O)N1CCC(N2C(=O)c3ccccc3C2Nc2ccc3c(c2)OCCO3)CC1 (stereo not drawn) do in these assays?
HSF1 inh: -68.6; HSP90 refold inh: inactive; NS3 helicase inh: inactive; HSF-1 act: inactive

Results for CCOC(=O)Cc1csc(NC(=S)NC(=O)c2ccccc2)n1 ?
HSF1 inh: inactive; HSP90 refold inh: inactive; Hep lipid drop: inactive; NS3 helicase inh: inactive; HSF-1 act: inactive

What do the screens show for `Cc1ccccc1NC(=S)c1nc2ccccc2[nH]1`?
HSF1 inh: inactive; HSP90 refold inh: inactive; Hep lipid drop: inactive; NS3 helicase inh: inactive; HSF-1 act: 67

Results for COc1ccccc1NC(=O)C(C)OC(=O)CCNS(=O)(=O)c1ccc(C)c(C)c1 (stereo not drawn) ?
HSF1 inh: inactive; HSF-1 act: inactive

Results for O=C(N/N=C/c1cccc([N+](=O)[O-])c1)c1cccs1 ?
HSF1 inh: inactive; HSP90 refold inh: inactive; Hep lipid drop: inactive; NS3 helicase inh: inactive; HSF-1 act: 54

Results for Cc1cccc([C@@H]2[C@@H]3C(=O)N(Cc4ccccc4)C(=O)[C@@H]3[C@]3(CC(C)C)C(=O)N(c4cccc(F)c4)C(=O)N23)c1 ?
HSF1 inh: inactive; HSF-1 act: inactive

What do the screens show for `CCOc1ncccc1C(=O)Oc1ccc2c(c1)OCO2`?
HSF1 inh: inactive; HSP90 refold inh: inactive; Hep lipid drop: inactive; NS3 helicase inh: inactive; HSF-1 act: inactive

How did Cc1ccc(O)c(NC(=O)c2cc(-c3ccc(F)cc3)on2)c1 do in these assays?
HSF1 inh: inactive; HSP90 refold inh: inactive; Hep lipid drop: inactive; NS3 helicase inh: inactive; HSF-1 act: inconclusive

Results for Cc1ccc(NC(=O)Nc2c(C)n(C)n(-c3ccccc3)c2=O)cc1 ?
HSF1 inh: inactive; HSP90 refold inh: inactive; Hep lipid drop: inactive; NS3 helicase inh: inactive; HSF-1 act: inactive

What do the screens show for `Cc1nn(-c2cccc(Cl)c2)c2c1C(c1ccncc1)C(C#N)=C(N)O2` (stereo not drawn)?
HSF1 inh: inactive; HSP90 refold inh: inactive; Hep lipid drop: inactive; NS3 helicase inh: inactive; HSF-1 act: 82.1

Results for COCC(C)NS(=O)(=O)c1ccccc1 (stereo not drawn) ?
HSF1 inh: inactive; HSP90 refold inh: inactive; Hep lipid drop: inactive; NS3 helicase inh: inactive; HSF-1 act: inactive

What do the screens show for `O=C(N/N=C/C(Br)=C\c1ccccc1)c1cccs1`?
HSF1 inh: inactive; HSP90 refold inh: inactive; Hep lipid drop: inactive; NS3 helicase inh: inactive; HSF-1 act: 101

What do the screens show for `CCCc1ccc2oc(C(=O)N3CCC(COC)C3)c(C)c2c1` (stereo not drawn)?
HSF1 inh: inactive; HSP90 refold inh: inactive; Hep lipid drop: inactive; NS3 helicase inh: inactive; HSF-1 act: 61

How did CC(C)Oc1cccc(OCCN2C(=O)c3ccccc3C2=O)c1 do in these assays?
HSF1 inh: inactive; HSP90 refold inh: inactive; NS3 helicase inh: inactive; HSF-1 act: inactive

Results for CCCCc1cc(O)c(CCCC)c(O)c1 ?
HSF1 inh: inactive; HSP90 refold inh: inactive; NS3 helicase inh: inactive; HSF-1 act: 182
